Experimental data reported in ChEMBL document CHEMBL4138212, “Novel triazine dimers with potent antitrypanosomal activity” (Eur J Med Chem, 2018).
pIC50: −log10 of the molar value. The source made the active and inactive calls. The rule behind the calls is not given here.

Tests used:
[1] = Cytotoxicity against human MRC5 SV2 cells assessed as decrease in cell viability after 72 hrs by resazurin dye-based fluorometric method; details: MRC-5 SV2, 72 h
[2] = system: Trypanosoma cruzi; test: Antitrypanosomal activity against beta-galactosidase expressing nifurtimox-sensitive Trypanosoma cruzi Tulahuen CL2 infected in human MRC5 SV2 cells assessed as decrease in parasite burden after 168 hrs by spectrophotometric method; format: functional, organism-based; details: Tulahuen CL2, MRC-5 SV2, 168 h
[3] = system: Plasmodium falciparum; test: Antiplasmodial activity against chloroquine-resistant Plasmodium falciparum K1 infected in human O-positive erythrocytes assessed as decrease in parasitaemia after 72 hrs by NBT dye-based spectrophotometric method; format: functional, organism-based; details: K1, 72 h
[4] = system: Trypanosoma brucei brucei; test: (§1) Antitrypanosomal activity against suramin-sensitive Trypanosoma brucei brucei Squib 427 infected in Swiss mouse assessed as increase in mouse survival at 10 mg/kg administered first dose orally 1/2 hrs prior to infection followed by dosed intraperitoneally as qd for 5 days measured on day 14 post infection; format: functional, organism-based
Summary of the method: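 Female Swiss mice, 6 per group, were infected IP with about 1×10⁴ trypanosomes in 0.25 ml PBS-diluted donor blood on day 0. The first dose was given orally ½ h before infection, then IP for 5 days. Vehicles were 100% DMSO or DMSO/PEG200 (1/50); suramin was formulated in PBS. Mortality was monitored daily, ill animals were euthanized, and survivors were counted on day 14 post-infection.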

[5] = system: Trypanosoma brucei brucei; test: as §1, with “reduction” for “increase”, “parasitemia” for “mouse survival”, “4 of compound dosing by Giemsa staining-based microscopic method relative to control” for “14 post infection”; format: functional; design: scale not given: the % may be the effect or the level left
Summary of the method: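 Female Swiss mice, 6 per group, were infected IP with about 1×10⁴ trypanosomes on day 0. The first dose was given orally ½ h before infection, then IP for 5 days, in DMSO, DMSO/PEG200 (1/50) or PBS for suramin. On day 4, tail-vein blood smears were Giemsa-stained and counted microscopically. Activity = 100 − (mean parasitemia treated/mean vehicle-infected control)×100.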

[6] = system: Trypanosoma brucei rhodesiense; test: Antitrypanosomal activity against Trypanosoma brucei rhodesiense STIB-900 after 72 hrs by resazurin dye-based fluorometric method; format: functional, organism-based; details: STIB-900, 72 h
Summary of the method: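 Parasites in HMI-9 with 10% heat-inactivated FBS at 2×10⁴/mL were exposed to five 4-fold dilutions from 64 µg/mL for 72 h at 37 °C in 5% CO₂. IC₅₀ comes from % growth reduction versus controls, as the mean of at least two independent determinations.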

[7] = system: Trypanosoma brucei brucei; test: Antitrypanosomal activity against suramin-sensitive Trypanosoma brucei brucei Squib 427 after 72 hrs by resazurin dye-based fluorometric method; format: functional, organism-based; details: Squib 427, 72 h
Summary of the method: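 Bloodstream parasites in HMI-9 with 10% heat-inactivated FBS at 7×10⁴/mL were exposed to five 4-fold dilutions from 64 µg/mL for 72 h at 37 °C in 5% CO₂. IC₅₀ comes from % growth reduction versus controls, as the mean of at least two independent determinations.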

[8] = system: Leishmania infantum; test: Antileishmanial activity against amastigote stage of Leishmania infantum MHOM/MA(BE)/67 infected in mouse primary peritoneal macrophages assessed as decrease in parasite burden after 120 hrs by Giemsa staining-based microscopic method; format: functional, organism-based; details: MHOM/MA(BE)/67, 120 h

For `CCCCCCCCCCCCCCCCOP(=O)([O-])OCC[N+](C)(C)C` [MILTEFOSINE], the pIC50 [1] was < 4.19.

In the case of `CCN(CC)CCCC(C)Nc1ccnc2cc(Cl)ccc12` (stereo not drawn) [CHLOROQUINE], the pIC50 [1] was < 4.19.

In the case of `O=C(Cn1ccnc1[N+](=O)[O-])NCc1ccccc1` [BENZNIDAZOLE], the pIC50 [2] was 5.59 and the pIC50 [1] was < 4.19.

In the case of `CO[C@H]1O[C@@H]2O[C@@]3(C)CC[C@H]4[C@H](C)CC[C@@H]([C@H]1C)[C@@]24OO3`, the pIC50 [3] was 7.70 and the pIC50 [1] was < 4.19.

In the case of `Cc1ccc(C(=O)Nc2ccc(S(=O)(=O)O)c3cc(S(=O)(=O)O)cc(S(=O)(=O)O)c23)cc1NC(=O)c1cccc(NC(=O)Nc2cccc(C(=O)Nc3cc(C(=O)Nc4ccc(S(=O)(=O)O)c5cc(S(=O)(=O)O)cc(S(=O)(=O)O)c45)ccc3C)c2)c1` [SURAMIN], the Activity [4] was “Active”, the Activity [5] was 100% and the pIC50 [1] was < 4.19.

`Nc1nc(N)nc(Nc2ccc([As]3SCC(CO)S3)cc2)n1` (stereo not drawn) [MELARSOPROL] showed a pIC50 [1] of 5.13.

With `CC1CS(=O)(=O)CCN1/N=C/c1ccc([N+](=O)[O-])o1` (stereo not drawn) [NIFURTIMOX] the pIC50 [2] was 6.15 and the pIC50 [1] was < 4.19.

In the case of `Cc1cc(C)c(Nc2nc(Nc3ccc(C#N)cc3)nc(Nc3ccc(Nc4nc(Nc5ccc(C#N)cc5)nc(Nc5c(C)cc(C)cc5C)n4)cc3)n2)c(C)c1`, the pIC50 [6] was 7.70, the pIC50 [7] was 6.28 and the pIC50 [8] was < 4.19. The pIC50 [2] was < 4.19, the pIC50 [3] was < 4.19 and the pIC50 [1] was < 4.19.
